Source: ChEMBL document CHEMBL1123030, “N-(Aminoalkyl)imide antineoplastic agents. Synthesis and biological activity” (J Med Chem, 1985)
Active and inactive are the calls of the source. The rule behind the calls is not given here.

Assays:
Mus musculus [1] = assay: Compound was evaluated for inhibitory activity in vivo against P388 leukemia cells in mice at a dose of 3.12 mg/kg upon intraperitoneal administration; assay type: functional
How it was run: (§1)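 Tumor source was ascites fluid implanted into BDF₁ mice. Tumor inoculation and drug dosing were both intraperitoneal, given once daily for 5 days (q1d × 5). Screening and data interpretation followed the general NCI protocol.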

Mus musculus [2] = assay: Compound was evaluated for inhibitory activity in vivo against P388 leukemia cells in mice at a dose of 1.56 mg/kg upon intraperitoneal administration; assay type: functional; how it was run: as §1
L1210 [3] = assay: Cytotoxic activity against L1210 leukemia in vitro.; assay type: functional, Mus musculus
Mus musculus [4] = assay: Compound was evaluated for inhibitory activity in vivo against P388 leukemia cells in mice at a dose of 6.25 mg/kg upon intraperitoneal administration; assay type: functional; how it was run: as §1
Homo sapiens [5] = species on record: Homo sapiens; assay: Compound was tested for cytotoxic activity against human colon adenocarcinoma in vitro; assay type: functional
Homo sapiens [6] = species on record: Homo sapiens; assay: Compound was tested for cytotoxic activity against human colon adenocarcinoma in vitro; IA means inactive; assay type: functional
Mus musculus [7] = assay: Compound was evaluated for inhibitory activity in vivo against P388 leukemia cells in mice at a dose of 200 mg/kg upon intraperitoneal administration; assay type: functional; how it was run: as §1
P388 [8] = assay: Inhibitory activity in vivo against P388 leukemia cells in mice at a dose of 50 mg/kg upon intraperitoneal administration; assay type: functional, Mus musculus; how it was run: as §1
P388 [9] = assay: Inhibitory activity in vivo against P388 leukemia cells in mice at a dose of 100 mg/kg upon intraperitoneal administration; assay type: functional, Mus musculus; how it was run: as §1
Mus musculus [10] = assay: Compound was evaluated for inhibitory activity in vivo against P388 leukemia cells in mice at a dose of 400 mg/kg upon intraperitoneal administration; assay type: functional; how it was run: as §1
P388 [11] = assay: Inhibitory activity in vivo against P388 leukemia cells in mice at a dose of 12.5 mg/kg upon intraperitoneal administration; assay type: functional, Mus musculus; how it was run: as §1
P388 [12] = assay: Inhibitory activity in vivo against P388 leukemia cells in mice at a dose of 25 mg/kg upon intraperitoneal administration; assay type: functional, Mus musculus; how it was run: as §1
Homo sapiens [13] = species on record: Homo sapiens; assay: (§2) Compound was tested for cytotoxic activity against human colon adenocarcinoma in vitro; IA means Inactive; assay type: functional
Mus musculus [14] = assay: Compound was evaluated for inhibitory activity in vivo against P388 leukemia cells in mice at a dose of 120 mg/kg upon intraperitoneal administration; assay type: functional; how it was run: as §1
Mus musculus [15] = assay: Compound was evaluated for inhibitory activity in vivo against P388 leukemia cells in mice at a dose of 60 mg/kg upon intraperitoneal administration; assay type: functional; how it was run: as §1
[16] = as §2
L1210 [17] = assay: Compound was tested for cytotoxic activity against L1210 leukemia in vitro; IA means Inactive; assay type: functional, cell-based; settings: Mus musculus
L1210 [18] = assay: Compound was tested for cytotoxic activity against L1210 leukemia in vitro; IA means inactive; assay type: functional, cell-based; settings: Mus musculus
[19] = Cytotoxic activity against human colon adenocarcinoma in vitro; assay type: functional
Mus musculus [20] = assay: Compound was evaluated for inhibitory activity in vivo against P388 leukemia cells in mice at a dose of 0.78 mg/kg upon intraperitoneal administration; assay type: functional; how it was run: as §1
Mus musculus [21] = assay: Compound was evaluated for inhibitory activity in vivo against P388 leukemia cells in mice at a dose of 0.39 mg/kg upon intraperitoneal administration; assay type: functional; how it was run: as §1
L1210 [22] = assay: Compound was tested for cytotoxic activity against L1210 leukemia in vitro.; IA means Inactive; assay type: functional, cell-based; settings: Mus musculus
Mus musculus [23] = assay: Compound was evaluated for inhibitory activity in vivo against P388 leukemia cells in mice at a dose of 15 mg/kg upon intraperitoneal administration; assay type: functional; how it was run: as §1
Mus musculus [24] = assay: Compound was evaluated for inhibitory activity in vivo against P388 leukemia cells in mice at a dose of 7.5 mg/kg upon intraperitoneal administration; assay type: functional; how it was run: as §1
Mus musculus [25] = assay: Compound was evaluated for inhibitory activity in vivo against P388 leukemia cells in mice at a dose of 3.75 mg/kg upon intraperitoneal administration; assay type: functional; how it was run: as §1
Mus musculus [26] = assay: Compound was evaluated for inhibitory activity against B-16 melanoma in mice at a dose of 25 mg/kg upon intraperitoneal administration; assay type: functional
Mus musculus [27] = assay: Compound was evaluated for inhibitory activity against B-16 melanoma in mice at a dose of 12.5 mg/kg upon intraperitoneal administration; assay type: functional
Mus musculus [28] = assay: Compound was evaluated for inhibitory activity against B-16 melanoma in mice at a dose of 6.25 mg/kg upon intraperitoneal administration; assay type: functional
Mus musculus [29] = assay: Compound was evaluated for inhibitory activity in vivo against P388 leukemia cells in mice at a dose of 3.13 mg/kg upon intraperitoneal administration; assay type: functional; how it was run: as §1

Row | SMILES | Cytotoxic concentration (L1210 [3]) [nM] | T/C (P388 [8]) | T/C (P388 [9]) | T/C (P388 [11]) | T/C (P388 [12]) | also measured
1 | CN(C)CCN1C(=O)c2cccc3cc([N+](=O)[O-])cc(c23)C1=O.Cl | 151 | – | – | – | – | T/C (Mus musculus [1]): 138; T/C (Mus musculus [2]): 121; T/C (Mus musculus [4]): 164; Cytotoxic concentration (Homo sapiens [5]): 106 nM
2 | CN(C)CCN1C(=O)c2cc(O)cc3cc(O)cc(c23)C1=O | 3540 | 142 | 148 | 122 | 130 | Cytotoxic concentration (Homo sapiens [6]): inactive; T/C (Mus musculus [7]): 149; T/C (Mus musculus [10]): 140
3 | O=C1OCCN1CCN1C(=O)c2cc([N+](=O)[O-])cc3cc([N+](=O)[O-])cc(c23)C1=O | 2020 | – | – | – | – | Cytotoxic concentration (Homo sapiens [13]): inactive; T/C (Mus musculus [14]): 119; T/C (Mus musculus [15]): 109
4 | O=C1c2cc([N+](=O)[O-])cc3cc([N+](=O)[O-])cc(c23)C(=O)N1c1nncs1 | – | 127 | 137 | 91 | 119 | Cytotoxic concentration [16]: Not Active; Cytotoxic concentration (L1210 [17]): inactive
5 | CN(C)CCN1C(=O)c2ccc(Cl)c3c(Cl)ccc(c23)C1=O | 699 | – | – | – | 107 | –
6 | COc1ccc2c3c(cccc13)C(=O)N(CCN(C)C)C2=O | – | 109 | 117 | – | – | T/C (Mus musculus [7]): 133; Cytotoxic concentration (L1210 [18]): inactive
7 | Cl.O=C1c2cc([N+](=O)[O-])cc3cc([N+](=O)[O-])cc(c23)C(=O)N1CCN1CCCC1 | 82.9 | – | – | – | – | Cytotoxic concentration [19]: 172 nM; T/C (Mus musculus [20]): 126; T/C (Mus musculus [1]): 136; T/C (Mus musculus [2]): 138; T/C (Mus musculus [21]): 117
8 | Cl.O=C1c2cccc3cc([N+](=O)[O-])cc(c23)C(=O)N1CCN1CCOCC1 | – | 105 | 183 | – | – | Cytotoxic concentration (L1210 [18]): inactive
9 | CN(C)CCN1C(=O)c2cccc3c(Cl)ccc(c23)C1=O | 1010 | 121 | 120 | – | 105 | –
10 | CN(C)CCN1C(=O)c2cccc3c(O)ccc(c23)C1=O.I | – | – | 107 | – | – | T/C (Mus musculus [7]): 112; Cytotoxic concentration (L1210 [22]): inactive; T/C (Mus musculus [10]): 120
11 | Cl.O=C1c2cccc3cccc(c23)C(=O)N1CCNCCO | 2050 | 120 | – | – | 102 | –
12 | CCN(CC)CCN1C(=O)c2cccc3cc([N+](=O)[O-])cc(c23)C1=O.Cl | 1370 | – | – | 120 | 149 | –
13 | CN(C)CCN1C(=O)c2cc(N)cc3cc(N)cc(c23)C1=O.Cl.Cl.Cl | 337 | – | – | – | – | Cytotoxic concentration [19]: 677 nM; T/C (Mus musculus [23]): 163; T/C (Mus musculus [15]): 188; T/C (Mus musculus [24]): 163; T/C (Mus musculus [25]): 125
14 | CN(C)CCN1C(=O)c2ccc3c4c(ccc(c24)C1=O)C(=O)N(CCN(C)C)C3=O | – | – | – | – | – | T/C (Mus musculus [1]): 116; T/C (Mus musculus [4]): 125
15 | Cl.O=C1c2cc([N+](=O)[O-])cc3cc([N+](=O)[O-])cc(c23)C(=O)N1CCN1CCCCC1 | 287 | 247 | – | 138 | 181 | T/C (Mus musculus [26]): 156; Cytotoxic concentration [19]: 539 nM; T/C (Mus musculus [27]): 133; T/C (Mus musculus [28]): 114
16 | Cl.O=C1c2cccc3cc([N+](=O)[O-])cc(c23)C(=O)N1CCN1CCCC1 | 159 | – | – | 163 | – | T/C (Mus musculus [29]): 135; T/C (Mus musculus [4]): 149
